Reference: ChEMBL document CHEMBL1125320, “Imidazole-5-acrylic acids: potent nonpeptide angiotensin II receptor antagonists designed using a novel peptide pharmacophore model” (J Med Chem, 1992)

What was measured:
[1] = biological target: T1, Type-1 angiotensin II receptor B (Rattus norvegicus, UniProt P29089); experiment: Inhibition of [125I]angiotensin II receptor specific binding to rat mesenteric arteries
T1 sequence (P29089 whole entry): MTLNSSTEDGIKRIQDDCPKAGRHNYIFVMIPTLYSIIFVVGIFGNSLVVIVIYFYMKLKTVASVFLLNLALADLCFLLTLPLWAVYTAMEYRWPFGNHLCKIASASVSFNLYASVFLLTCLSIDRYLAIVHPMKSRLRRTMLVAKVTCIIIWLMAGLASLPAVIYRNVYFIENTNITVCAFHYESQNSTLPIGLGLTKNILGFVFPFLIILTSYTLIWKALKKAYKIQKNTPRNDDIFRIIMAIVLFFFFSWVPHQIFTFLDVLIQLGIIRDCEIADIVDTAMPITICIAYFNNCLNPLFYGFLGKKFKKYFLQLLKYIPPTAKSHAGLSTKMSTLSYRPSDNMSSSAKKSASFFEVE

[2] = biological target: Angiotensin II receptor (Oryctolagus cuniculus); experiment: Inhibition of angiotensin II induced vasoconstriction of rabbit aorta
Angiotensin II receptor = biological target: T2, Angiotensin II receptor (Rattus norvegicus, UniProt P29089+P25095+P35351); experiment: Inhibition of [125I]angiotensin II specific binding to rat mesenteric arteries; format: protein assay
T2 sequence (P29089 whole entry): T1 sequence (P29089 whole entry)
T2 sequence (P25095 whole entry): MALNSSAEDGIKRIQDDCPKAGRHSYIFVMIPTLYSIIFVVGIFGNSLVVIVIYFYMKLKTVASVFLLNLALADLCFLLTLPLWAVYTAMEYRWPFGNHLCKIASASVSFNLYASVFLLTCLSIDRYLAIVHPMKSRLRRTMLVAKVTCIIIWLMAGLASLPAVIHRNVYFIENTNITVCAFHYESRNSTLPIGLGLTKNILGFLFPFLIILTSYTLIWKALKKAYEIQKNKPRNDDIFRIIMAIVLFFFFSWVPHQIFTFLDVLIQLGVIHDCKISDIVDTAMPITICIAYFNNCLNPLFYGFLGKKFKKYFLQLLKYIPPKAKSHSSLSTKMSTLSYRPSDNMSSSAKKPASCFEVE
T2 sequence (P35351 whole entry): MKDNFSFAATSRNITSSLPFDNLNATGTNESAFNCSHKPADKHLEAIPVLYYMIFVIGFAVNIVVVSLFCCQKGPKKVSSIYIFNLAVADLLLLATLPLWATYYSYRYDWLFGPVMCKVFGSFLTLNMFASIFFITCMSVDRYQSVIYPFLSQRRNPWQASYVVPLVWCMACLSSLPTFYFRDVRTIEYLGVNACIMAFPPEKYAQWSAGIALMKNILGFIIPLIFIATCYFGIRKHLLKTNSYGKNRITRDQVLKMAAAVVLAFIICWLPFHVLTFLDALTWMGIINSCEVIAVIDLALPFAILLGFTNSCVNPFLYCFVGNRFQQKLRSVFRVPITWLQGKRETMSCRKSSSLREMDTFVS

Rattus norvegicus = experiment: Compound was evaluated in vivo, for the dose that produced 50% inhibition of the pressor response to AII in conscious normotensive rats after iv administration; format: functional; details: read-out: ID50 (the source's name)
Outline: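 Conscious normotensive rats with indwelling femoral arterial and venous catheters were tested 2-3 days after surgery while in a restrainer, with continuous arterial pressure recording. The MAP rise to iv angiotensin II 250 ng/kg was measured at time points before and after iv compound at 0.3-300 mg/kg.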

[3] = biological target: T3, Type-1 angiotensin II receptor (Oryctolagus cuniculus) (UniProt P34976); experiment: (§1) Compound was evaluated for the inhibition of AII-induced vasoconstriction of the rabbit aorta
T3 sequence (whole entry): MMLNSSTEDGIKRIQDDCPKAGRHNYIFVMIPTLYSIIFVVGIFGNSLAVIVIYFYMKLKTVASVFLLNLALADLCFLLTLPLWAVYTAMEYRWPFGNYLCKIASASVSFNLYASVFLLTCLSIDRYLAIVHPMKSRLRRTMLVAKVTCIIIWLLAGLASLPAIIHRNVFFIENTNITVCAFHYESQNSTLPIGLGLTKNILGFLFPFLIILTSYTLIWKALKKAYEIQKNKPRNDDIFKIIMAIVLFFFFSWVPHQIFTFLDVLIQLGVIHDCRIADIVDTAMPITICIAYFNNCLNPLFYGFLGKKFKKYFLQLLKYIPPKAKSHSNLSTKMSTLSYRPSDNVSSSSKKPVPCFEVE
Outline: (§2)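 Isolated rabbit aorta ring segments mounted on metal supports attached to force displacement transducers. Cumulative angiotensin II concentration-response curves were run without antagonist or after a 30-min antagonist incubation.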

[4] = biological target: Angiotensin II receptor (Oryctolagus cuniculus); experiment: Compound was evaluated for the inhibition of Angiotensin II receptor, induced vasoconstriction of the rabbit aorta
[5] = biological target: T3, Type-1 angiotensin II receptor (Oryctolagus cuniculus); experiment: as §1; format: functional, tissue-based; outline: as §2
[6] = biological target: T3, Type-1 angiotensin II receptor (Oryctolagus cuniculus); experiment: (§3) Compound was evaluated for the inhibition of Angiotensin II receptor induced vasoconstriction of the rabbit aorta; format: tissue-based; outline: as §2
[7] = biological target: T3, Type-1 angiotensin II receptor (Oryctolagus cuniculus); experiment: as §3; format: functional, tissue-based; outline: as §2

| SMILES | Kb [2] | IC50 (Angiotensin II receptor) | other results |
| --- | --- | --- | --- |
| CCCCc1ncc(/C=C(\Cc2ccc(OC)s2)C(=O)O)n1Cc1ccccc1Cl | 30 nM | – | IC50 [1]: 90 nM |
| CCCCc1ncc(/C=C(\Cc2ccncc2)C(=O)O)n1Cc1ccccc1Cl | 170 nM | 150 nM | ED50 (Rattus norvegicus): 5.9 mg/kg |
| CCCCc1ncc(/C=C(\Cc2cccs2)C(=O)O)n1Cc1ccccc1Cl | – | – | ED50 (Rattus norvegicus): 3.6 mg/kg |
| CCCCc1ncc(/C=C(\Cc2ccco2)C(=O)O)n1Cc1ccccc1Cl | 50 nM | 1200 nM | – |
| CCCCc1ncc(/C=C(\Cc2ccccc2C)C(=O)O)n1Cc1ccccc1Cl | 1140 nM | – | IC50 [1]: 5000 nM |
| CCCCc1ncc(/C=C(\Cc2ccc(O)cc2)C(=O)O)n1Cc1ccccc1Cl | 470 nM | 120 nM | – |
| CCCCc1ncc(/C=C(\Cc2ccccc2)C(=O)O)n1Cc1ccccc1Cl | – | – | IC50 [1]: 2600 nM; Kb [3]: 64 nM; ED50 (Rattus norvegicus): 14 mg/kg |
| CCCCc1ncc(/C=C(\Cc2cc(OC)cs2)C(=O)O)n1Cc1ccccc1Cl | 30 nM | – | IC50 [1]: 300 nM |
| CCCCc1ncc(/C=C(\Cc2ccc(N(C)C)cc2)C(=O)O)n1Cc1ccccc1Cl | 590 nM | 14600 nM | – |
| CCCCc1ncc(/C=C(\Cc2ccc3ccccc3c2)C(=O)O)n1Cc1ccccc1Cl | 14600 nM | 21900 nM | – |
| CCCCc1ncc(/C=C(/C(=O)O)C(Cc2ccccc2)c2cccs2)n1Cc1ccccc1Cl (stereo not drawn) | 610 nM | 5200 nM | – |
| CCCCc1ncc(/C=C(\Cc2sccc2C)C(=O)O)n1Cc1ccccc1Cl | 280 nM | – | IC50 [1]: 730 nM |
| CCCCc1ncc(/C=C(\Cc2cccnc2)C(=O)O)n1Cc1ccccc1Cl | 180 nM | 300 nM | ED50 (Rattus norvegicus): 9.8 mg/kg |
| CCCCc1ncc(/C=C(\Cc2c[nH]cn2)C(=O)O)n1Cc1ccccc1Cl | 310 nM | 250 nM | ED50 (Rattus norvegicus): 11 mg/kg |
| CCCCc1ncc(/C=C(\Cc2ccc(OC)c(OC)c2)C(=O)O)n1Cc1ccccc1Cl | – | 6800 nM | Kb [4]: 620 nM |
| CCCCc1ncc(/C=C(\Cc2ccsc2)C(=O)O)n1Cc1ccccc1Cl | – | – | IC50 [1]: 330 nM; ED50 (Rattus norvegicus): 6.4 mg/kg |
| CCCCc1ncc(/C=C(\Cc2ccoc2)C(=O)O)n1Cc1ccccc1Cl | 30 nM | 360 nM | – |
| CCCCc1ncc(/C=C(\Cc2ccc(N)cc2)C(=O)O)n1Cc1ccccc1Cl | 320 nM | – | IC50 [1]: 3000 nM |
| CCCCc1ncc(-c2ccccc2C(=O)O)n1Cc1ccccc1Cl | 17200 nM | > 100000 nM | – |
| CCCCc1ncc(/C=C/C(=O)O)n1Cc1ccccc1Cl | 14000 nM | 124000 nM | – |
| CCCCc1ncc(/C=C(\Cc2ccc(C)s2)C(=O)O)n1Cc1ccccc1Cl | 130 nM | – | IC50 [1]: 700 nM; ED50 (Rattus norvegicus): 7.6 mg/kg |
| CCCCc1ncc(/C=C(/C(=O)O)C(CCCC)c2cccs2)n1Cc1ccccc1Cl (stereo not drawn) | – | 18700 nM | Kb [5]: 3100 nM |
| CCCCc1ncc(CCCCCC(=O)O)n1Cc1ccccc1Cl | 7000 nM | 19000 nM | – |

| SMILES | Kb [2] | IC50 (Angiotensin II receptor) | other results |
| --- | --- | --- | --- |
| CCCCc1ncc(/C=C(/C(=O)O)c2ccccc2)n1Cc1ccccc1Cl | 600 nM | 20100 nM | – |
| CCCCc1ncc(/C=C(/C(=O)O)C(c2ccccc2)c2cccs2)n1Cc1ccccc1Cl (stereo not drawn) | 2300 nM | – | IC50 [1]: 2400 nM |
| CCCCc1ncc(/C=C(/Cc2ccccc2)C(=O)O)n1Cc1ccccc1Cl | – | – | Kb [5]: 8700 nM |
| CCCCc1ncc(/C=C(\Cc2cccc(OC)c2)C(=O)O)n1Cc1ccccc1Cl | 270 nM | 810 nM | ED50 (Rattus norvegicus): 10 mg/kg |
| CCCCc1ncc(/C=C(\Cc2ccc(OC)cc2)C(=O)O)n1Cc1ccccc1Cl | 120 nM | 810 nM | ED50 (Rattus norvegicus): 9 mg/kg |
| CCCCc1ncc(/C=C(\Cc2ccc([N+](=O)[O-])cc2)C(=O)O)n1Cc1ccccc1Cl | 310 nM | – | IC50 [1]: 400 nM |
| CCCCc1ncc(CCC(=O)O)n1Cc1ccccc1Cl | 2800 nM | 16500 nM | – |
| CCCCc1ncc(/C=C\C(=O)O)n1Cc1ccccc1Cl | 810 nM | 8900 nM | ED50 (Rattus norvegicus): 15 mg/kg |
| CCCCc1ncc(CCCCC(=O)O)n1Cc1ccccc1Cl | 11000 nM | 17000 nM | – |
| CCCCc1nc(Cl)c(CC(=O)O)n1Cc1ccccc1Cl | – | – | Kb [6]: 2700 nM; ED50 (Rattus norvegicus): 30 mg/kg |
| CCCCc1ncc(CC(=O)O)n1Cc1ccccc1Cl | – | – | ED50 (Rattus norvegicus): 22.5 mg/kg |
| CCCCc1ncc(/C=C(/Cc2ccco2)C(=O)O)n1Cc1ccccc1Cl | 14400 nM | > 100000 nM | – |
| CCCCc1ncc(/C=C(\CCc2cccs2)C(=O)O)n1Cc1ccccc1Cl | – | 860 nM | Kb [7]: 140 nM |
| CCCCc1ncc(/C=C(\Cc2cc(OC)c(OC)c(OC)c2)C(=O)O)n1Cc1ccccc1Cl | 1700 nM | 1900 nM | – |
| CCCCc1ncc(-c2cccc(C(=O)O)c2)n1Cc1ccccc1Cl | 4800 nM | 33900 nM | – |
| CCCCc1ncc(/C=C(\Cc2ccc(Cl)c(Cl)c2)C(=O)O)n1Cc1ccccc1Cl | 13700 nM | – | IC50 [1]: 25600 nM |
| CCCCc1ncc(/C=C(\C)C(=O)O)n1Cc1ccccc1Cl | 970 nM | 22300 nM | – |
| CCCCc1ncc(/C=C(\Cc2ccc3c(c2)OCO3)C(=O)O)n1Cc1ccccc1Cl | 130 nM | 470 nM | ED50 (Rattus norvegicus): 9.4 mg/kg |
| CCCCc1ncc(CCCC(=O)O)n1Cc1ccccc1Cl | 15000 nM | > 10000 nM | – |
| CCCCc1ncc(/C=C(\Cc2ccccn2)C(=O)O)n1Cc1ccccc1Cl | 2900 nM | 820 nM | – |
| CCCCc1ncc(/C=C(\CCc2ccccc2)C(=O)O)n1Cc1ccccc1Cl | 420 nM | 2900 nM | – |
| CCCCc1ncc(/C(C)=C/C(=O)O)n1Cc1ccccc1Cl | 660 nM | 3600 nM | – |
| CCCCc1ncc(/C=C(/C(=O)O)C(C)c2ccccc2)n1Cc1ccccc1Cl (stereo not drawn) | 240 nM | 4600 nM | – |
